Measured values published in ChEMBL document CHEMBL1687813 (Antimicrob Agents Chemother, 2010).
Values after ≈ are worked out from the molar mass of the structure shown.

Key:
[1] = test system: Mycolicibacterium smegmatis; experiment: Antimicrobial activity against Mycobacterium smegmatis mc27093 harboring Mycobacterium tuberculosis H37Ra attBL5:::Ptc::pzaA from Mycobacterium tuberculosis after 11 days by broth microdilution method at pH 6.8; format: functional; settings: mc27093, 264 h
Method in brief: (§1)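 Tubercle bacilli were diluted to 10^6 CFU/ml in supplemented 7H9 containing graded PZA or 5-Cl PZA, at pH 6.0 or neutral pH 6.8. Cultures were incubated 11 days at 37°C. The MIC is the lowest concentration blocking visible growth. Integrated amidase constructs were induced with 50 ng/ml anhydrotetracycline.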

[2] = test system: Mycolicibacterium smegmatis; experiment: Antimicrobial activity against Mycobacterium smegmatis mc27092 harboring Mycobacterium tuberculosis H37Ra attBL5:::Ptc::pzaAMsmeg after 11 days by broth microdilution method at pH 6.8; format: functional; settings: mc27092, 264 h; method in brief: as §1
[3] = test system: Mycolicibacterium smegmatis; experiment: Antimicrobial activity against Mycobacterium smegmatis mc27093 harboring Mycobacterium tuberculosis H37Ra attBL5:::Ptc::pzaA from Mycobacterium tuberculosis after 11 days by broth microdilution method at pH 6; format: functional; settings: mc27093, 264 h; method in brief: as §1
[4] = test system: Mycolicibacterium smegmatis; experiment: Antimicrobial activity against Mycobacterium smegmatis mc27092 harboring Mycobacterium tuberculosis H37Ra attBL5:::Ptc::pzaAMsmeg after 48 hrs by broth microdilution method at pH 6; format: functional; settings: mc27092, 48 h
[5] = test system: Mycobacterium tuberculosis variant bovis BCG; experiment: Antimicrobial activity against Mycobacterium bovis BCG Pasteur after 11 days by broth microdilution method at pH 6.8; format: functional; settings: 264 h; method in brief: as §1
[6] = biological target: T1, PYRAZINAMIDASE/NICOTINAMIDAS PNCA (PZase) (Mycobacterium bovis) (UniProt Q93SP7); experiment: Activity of pyrazinamidase in Mycobacterium bovis BCG Pasteur assessed as compound turnover per ml of microbial cells after 30 mins by calorimetric analysis; settings: Mycobacterium tuberculosis variant bovis BCG
T1 sequence (whole entry): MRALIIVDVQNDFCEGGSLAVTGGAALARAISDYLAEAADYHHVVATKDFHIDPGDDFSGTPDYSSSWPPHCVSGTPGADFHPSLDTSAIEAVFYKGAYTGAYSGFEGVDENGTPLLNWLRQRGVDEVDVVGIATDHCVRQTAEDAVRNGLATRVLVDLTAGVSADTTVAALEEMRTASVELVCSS
Method in brief: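 Whole-cell colorimetric amidase assay: log-phase cells were pelleted and resuspended in sterile water with 0.05% tyloxapol. Substrate (PZA or 5-Cl PZA) was added to 2 mM at 37°C with shaking and sampled at intervals. Clarified aliquots received ferrous ammonium sulfate (20 mM final), stood 30 min at 4°C, were re-spun, and were read at OD468. Extinction coefficients were 0.68 (PA) and 0.47 (5-Cl PA) per mM. Activity is nmol/min per ml of cells (OD600).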

[7] = test system: Mycobacterium tuberculosis variant bovis BCG; experiment: Antimicrobial activity against Mycobacterium bovis BCG Pasteur after 11 days by broth microdilution method at pH 6; format: functional; settings: 264 h; method in brief: as §1

## NC(=O)c1cnc(Cl)cn1
[1]
  MIC: 12.5 µg/mL (≈ 79.3 µM)
[2]
  MIC: 12.5 µg/mL (≈ 79.3 µM)
[3]
  MIC: 200 µg/mL (≈ 1270 µM)
[4]
  MIC: 25 µg/mL (≈ 159 µM)
[5]
  MIC: 100 µg/mL (≈ 635 µM)
[6]
  Activity: 0.11 nmol/min
[7]
  MIC: 25 µg/mL (≈ 159 µM)

## NC(=O)c1cnccn1 [PYRAZINAMIDE]
[1]
  MIC: 12.5 µg/mL (≈ 102 µM)
[2]
  MIC: > 1000 µg/mL
[3]
  MIC: 12.5 µg/mL (≈ 102 µM)
[4]
  MIC: 62.5 µg/mL (≈ 508 µM)
[5]
  MIC: 25 µg/mL (≈ 203 µM)
[6]
  Activity: 0.015 nmol/min
[7]
  MIC: 50 µg/mL (≈ 406 µM)
